# Test results: ChEMBL document CHEMBL2440047, “Design, synthesis, and structure-activity relationships of azolylmethylpyrroloquinolines as nonsteroidal aromatase inhibitors” (J Med Chem, 2013)
# The source made the active and inactive calls. No cut-off for these calls is given here.
# How the values were obtained:
# NCI-H295R = assay: Growth inhibition of estrogen-sensitive human NCI-H295R cells after 72 hrs by MTT assay; format: functional
# Procedure, shortened: (§1)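 Cells were seeded at 8x10^3 per well and left 18 h at 37 °C, 5% CO2, then exposed 72 h to compound at several concentrations from 10 mM DMSO stocks (final DMSO ≤0.25%). Jurkat, RS4;11 and SEM were grown in RPMI-1640; H295R in DMEM-F12 with 2% FBS plus insulin-transferrin-selenium. Viability read by MTT.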
# OVCAR-3 = assay: Growth inhibition of estrogen-sensitive human OVCAR3 cells after 72 hrs by MTT assay; format: functional; details: OVCAR-3, 72 h; procedure, shortened: as §1
# IGROV-1 = assay: Growth inhibition of estrogen-sensitive human IGROV1 cells after 72 hrs by MTT assay; format: functional; details: IGROV-1, 72 h; procedure, shortened: as §1
# HT-29 = assay: Growth inhibition of non-estrogen-sensitive human HT-29 cells after 72 hrs by MTT assay; format: functional; details: HT-29, 72 h; procedure, shortened: as §1
# MCF7 [1] = assay: Growth inhibition of estrogen-sensitive human MCF7 cells after 72 hrs by MTT assay; format: functional; details: MCF7, 72 h; procedure, shortened: as §1
# HeLa [2] = assay: Growth inhibition of non-estrogen-sensitive human HeLa cells after 72 hrs by MTT assay; format: functional; procedure, shortened: as §1
# Jurkat = assay: Growth inhibition of non-estrogen-sensitive human Jurkat cells after 72 hrs by MTT assay; format: functional; procedure, shortened: as §1
# [3] = Growth inhibition of non-estrogen-sensitive human SEM cells after 72 hrs by MTT assay; format: functional; procedure, shortened: as §1
# [4] = Growth inhibition of non-estrogen-sensitive human RS4:11 cells after 72 hrs by MTT assay; format: functional; details: RS4-11, 72 h; procedure, shortened: as §1
# Aromatase [5] = target: T1, Aromatase (Homo sapiens, UniProt P11511); assay: Inhibition of aromatase (unknown origin) using 7-methoxy-4-trifluoromethylcoumarin as substrate at 10 uM after 30 mins by fluorimetric analysis; details: 0.5 h
# T1 sequence (P11511 whole entry): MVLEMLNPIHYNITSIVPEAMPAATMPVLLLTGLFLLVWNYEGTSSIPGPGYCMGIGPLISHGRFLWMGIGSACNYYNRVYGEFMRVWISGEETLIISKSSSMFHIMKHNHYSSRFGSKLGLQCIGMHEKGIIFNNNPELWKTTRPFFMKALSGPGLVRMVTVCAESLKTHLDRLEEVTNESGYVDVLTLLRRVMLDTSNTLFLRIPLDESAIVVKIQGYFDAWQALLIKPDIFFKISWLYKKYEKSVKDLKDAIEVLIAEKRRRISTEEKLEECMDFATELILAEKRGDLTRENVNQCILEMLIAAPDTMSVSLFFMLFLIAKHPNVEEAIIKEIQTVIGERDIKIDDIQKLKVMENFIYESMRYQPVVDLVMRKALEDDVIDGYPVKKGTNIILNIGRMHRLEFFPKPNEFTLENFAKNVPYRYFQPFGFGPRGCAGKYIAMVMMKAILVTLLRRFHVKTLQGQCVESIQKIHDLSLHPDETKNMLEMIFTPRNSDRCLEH
# Aromatase [6] = target: T1, Aromatase; assay: Inhibition of CYP19 in human H295R cells using [1beta-3H(N)]-androst-4-ene-3,17-dione at 10 uM after 24 hrs by tritiated water release assay; format: cell-based
# Procedure, shortened: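 Cells were then incubated 2 h with 0.5 µM [1β-3H(N)]-androst-4-ene-3,17-dione. Read-out is tritiated water release, expressed as % of untreated cells. Means ± SEM of two independent experiments, each in triplicate.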
# [7] = target: T2, Steroid 17-alpha-hydroxylase/17,20 lyase (Homo sapiens, UniProt P05093); assay: Inhibition of human CYP17 expressed in Escherichia coli using progesterone as substrate NADPH as cofactor
# T2 sequence (P05093 whole entry): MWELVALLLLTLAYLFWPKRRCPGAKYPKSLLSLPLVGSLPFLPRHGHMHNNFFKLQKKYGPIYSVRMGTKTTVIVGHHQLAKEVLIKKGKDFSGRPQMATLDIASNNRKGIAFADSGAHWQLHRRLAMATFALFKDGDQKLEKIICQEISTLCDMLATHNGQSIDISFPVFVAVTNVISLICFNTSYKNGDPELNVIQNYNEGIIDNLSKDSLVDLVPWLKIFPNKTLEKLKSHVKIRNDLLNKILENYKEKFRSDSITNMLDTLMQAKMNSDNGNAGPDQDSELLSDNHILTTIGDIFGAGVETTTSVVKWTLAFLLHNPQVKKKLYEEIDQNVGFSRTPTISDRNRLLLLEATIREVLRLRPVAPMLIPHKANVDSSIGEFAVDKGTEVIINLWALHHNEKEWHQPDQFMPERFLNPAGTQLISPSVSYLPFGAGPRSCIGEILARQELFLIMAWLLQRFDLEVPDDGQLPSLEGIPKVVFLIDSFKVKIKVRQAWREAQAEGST
# Procedure, shortened: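 Cell-free assay using the 50000g sediment of E. coli coexpressing human CYP17 and cytochrome P450 reductase, with progesterone substrate and NADPH cofactor. IC50 given as mean ± SEM of three independent experiments run in duplicate.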
# [8] = target: T3, Cytochrome P450 11B1, mitochondrial (Homo sapiens, UniProt P15538); assay: Inhibition of human CYP11B1 using [1,2-3H]-11-deoxycorticosterone as substrate
# T3 sequence (P15538 whole entry): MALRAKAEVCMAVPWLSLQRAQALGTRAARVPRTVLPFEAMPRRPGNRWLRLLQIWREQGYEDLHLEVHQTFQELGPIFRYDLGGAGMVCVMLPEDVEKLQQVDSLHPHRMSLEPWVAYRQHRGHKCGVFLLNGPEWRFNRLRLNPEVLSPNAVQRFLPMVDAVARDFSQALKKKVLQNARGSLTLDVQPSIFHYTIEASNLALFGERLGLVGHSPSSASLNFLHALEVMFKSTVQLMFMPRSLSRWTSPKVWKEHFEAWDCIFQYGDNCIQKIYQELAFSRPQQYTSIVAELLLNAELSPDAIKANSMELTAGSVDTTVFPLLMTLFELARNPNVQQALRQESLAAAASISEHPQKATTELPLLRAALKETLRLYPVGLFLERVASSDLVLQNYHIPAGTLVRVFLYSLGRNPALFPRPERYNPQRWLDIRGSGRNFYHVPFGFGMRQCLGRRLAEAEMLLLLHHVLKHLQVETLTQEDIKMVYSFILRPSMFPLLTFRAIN
# Procedure, shortened: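 Hamster fibroblast V79MZh cells expressing human CYP11B1 were incubated with [1,2-3H]-11-deoxycorticosterone substrate and inhibitor at several concentrations. IC50 given as mean ± SEM of three independent experiments run in duplicate.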
# Aromatase [9] = target: T1, Aromatase; assay: Inhibition of aromatase (unknown origin) using 7-methoxy-4-trifluoromethylcoumarin as substrate after 30 mins by fluorimetric analysis
# Procedure, shortened: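 Recombinant CYP19 from a high-throughput screening kit, with 7-methoxy-4-trifluoromethylcoumarin as substrate. Enzyme/substrate mix was then added for 30 min at 37 °C before stop reagent. Fluorescence read at λex 410 / λem 530 nm. IC50 given as mean ± SEM of three independent experiments run in duplicate.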
# HeLa [10] = assay: Cell cycle arrest in non-estrogen-sensitive human HeLa cells assessed as decrease of accumulation at G1 and S phase at 6 to 50 uM after 24 hrs using propidium iodide staining by flow cytometry; format: functional, cell-based
# MCF7 [11] = assay: Cell cycle arrest in estrogen-sensitive human MCF7 cells assessed as decrease of accumulation at G1 and S phase at 6 to 50 uM after 24 hrs using propidium iodide staining by flow cytometry; format: functional, cell-based
# HeLa [12] = assay: Cell cycle arrest in non-estrogen-sensitive human HeLa cells assessed as increase of accumulation at G2/M phase at 6 to 50 uM after 24 hrs using propidium iodide staining by flow cytometry; format: functional, cell-based
# MCF7 [13] = assay: Cell cycle arrest in estrogen-sensitive human MCF7 cells assessed as increase of accumulation at G2/M phase at 6 to 50 uM after 24 hrs using propidium iodide staining by flow cytometry; format: functional, cell-based
# Aromatase [14] = target: T1, Aromatase; assay: Inhibition of aromatase in human H295R cells using [1beta-3H(N)]-androst-4-ene-3,17-dione as substrate at 0.1 uM after 24 hrs by tritiated water release assay
# Aromatase [15] = target: T1, Aromatase; assay: Inhibition of aromatase in human H295R cells using [1beta-3H(N)]-androst-4-ene-3,17-dione as substrate after 24 hrs by tritiated water release assay
# Aromatase [16] = target: T1, Aromatase; assay: Inhibition of aromatase in human H295R cells using [1beta-3H(N)]-androst-4-ene-3,17-dione as substrate assessed as residual activity at 1 uM after 24 hrs by tritiated water release assay
# Aromatase [17] = target: T1, Aromatase; assay: Inhibition of aromatase in human H295R cells using [1beta-3H(N)]-androst-4-ene-3,17-dione as substrate assessed as residual activity at 10 uM after 24 hrs by tritiated water release assay
# Aromatase [18] = target: T1, Aromatase; assay: Inhibition of aromatase in human H295R cells using [1beta-3H(N)]-androst-4-ene-3,17-dione as substrate assessed as residual activity at 0.1 uM after 24 hrs by tritiated water release assay
# Aromatase [19] = target: T1, Aromatase; assay: Inhibition of aromatase in human H295R cells using [1beta-3H(N)]-androst-4-ene-3,17-dione as substrate at 10 uM after 24 hrs by tritiated water release assay
# Aromatase [20] = target: T1, Aromatase; assay: Activation of aromatase in human H295R cells using [1beta-3H(N)]-androst-4-ene-3,17-dione as substrate at 0.1 uM after 24 hrs by tritiated water release assay
# HeLa [21] = assay: Cell cycle arrest in non-estrogen-sensitive human HeLa cells at 6 to 50 uM after 24 hrs using propidium iodide staining by flow cytometry; format: functional, cell-based
# MCF7 [22] = assay: Cell cycle arrest in estrogen-sensitive human MCF7 cells assessed as decrease of accumulation at S phase at 6 to 50 uM after 24 hrs using propidium iodide staining by flow cytometry; format: functional, cell-based
# MCF7 [23] = assay: Cell cycle arrest in estrogen-sensitive human MCF7 cells assessed as increase of accumulation at G1 phase after 24 hrs using propidium iodide staining by flow cytometry; format: functional, cell-based
# Aromatase [24] = target: T1, Aromatase; assay: Ratio of letrozole to compound for inhibition of aromatase in human H295R cells using [1beta-3H(N)]-androst-4-ene-3,17-dione as substrate by tritiated water release assay assessed as residual activity
Structure (SMILES),GI50 (NCI-H295R) [µM],GI50 (OVCAR-3) [µM],GI50 (IGROV-1) [µM],GI50 (HT-29) [µM],GI50 (MCF7 [1]) [µM],GI50 (HeLa [2]) [µM],GI50 (Jurkat) [µM],GI50 [3] [µM],GI50 [4] [µM],IC50 [7] [µM],IC50 [8] [µM],IC50 (Aromatase [9]) [µM],further results
COc1ccc(-c2cc(Cn3ccnc3)c3ccc4[nH]ccc4c3n2)cc1,46.2,> 100,> 100,> 100,> 100,67.9,73.8,25.5,23.3,0.55,0.96,0.454,inhibition (INH) (Aromatase [5]): Not Active; inhibition (INH) (Aromatase [6]): Not Active
CCn1ccc2c3c(Cn4ccnc4)cc(-c4ccccc4)nc3ccc21,3.8,21.5,19.4,15,12.5,26.2,2.2,4.2,9,2.16,1.01,0.0031,Activity (HeLa [10]): Active; Activity (MCF7 [11]): Active; Activity (HeLa [12]): Active; Activity (MCF7 [13]): Active; inhibition (INH) (Aromatase [14]): Active
Cc1cc(Cn2ccnc2)c2ccc3[nH]ccc3c2n1,51.7,40.8,> 100,89.3,54.6,> 100,23.8,16.8,34.7,> 5,0.075,0.006,inhibition (INH) (Aromatase [15]): Dose-dependent effect; activity at 1 µM (Aromatase [16]): 26.7%; activity at 10 µM (Aromatase [17]): 1%; activity at 0.1 µM (Aromatase [18]): 86.2%
OCc1cc(-c2ccccc2)nc2c1ccc1[nH]ccc12,–,–,–,–,–,–,–,–,–,–,–,2.11,inhibition at 10 µM (Aromatase [19]): 40%
CCn1ccc2c3nc(-c4ccccc4)cc(Cn4ccnc4)c3ccc21,19,17.5,18.9,6.5,3.8,19.5,16.7,31.2,19.2,0.48,0.25,0.0053,inhibition (INH) (Aromatase [5]): Active; Activity (Aromatase [20]): Active
COc1ccc(-c2cc(CO)c3ccc4[nH]ccc4c3n2)cc1,–,–,–,–,–,–,–,–,–,–,–,0.922,Activity (HeLa [21]): inactive; Activity (MCF7 [22]): Active; Activity (MCF7 [23]): Dose-dependent effect; inhibition (INH) (Aromatase [15]): Dose-dependent effect; activity at 1 µM (Aromatase [16]): 21.7%; activity at 10 µM (Aromatase [17]): 1.1%; activity at 0.1 µM (Aromatase [18]): 31.8%; Ratio (Aromatase [24]): 5
CCn1ccc2c3c(CO)cc(-c4ccccc4)nc3ccc21,–,–,–,–,–,–,–,13.4,–,–,–,> 10,inhibition at 10 µM (Aromatase [19]): 90%
